SIRT5 inh – SIRT5 desuccinylase inhibitors, primary screen, biochemical, fluorescence imaging, single point, set 5; hit rate 1.1% among 330,000; NAD-dependent protein deacylase sirtuin-5, mitochondrial (Homo sapiens), Q9NXA8; inhibition, % at 15 µM; Purified SirT5, succinyl-peptide AMC, trypsin-coupled fluorescence; AID 652115, 2013; in the data active = inhibition above about 15%; inconclusive = no clear call, values can overlap the other calls
Target sequence (Q9NXA8 whole entry, looked up): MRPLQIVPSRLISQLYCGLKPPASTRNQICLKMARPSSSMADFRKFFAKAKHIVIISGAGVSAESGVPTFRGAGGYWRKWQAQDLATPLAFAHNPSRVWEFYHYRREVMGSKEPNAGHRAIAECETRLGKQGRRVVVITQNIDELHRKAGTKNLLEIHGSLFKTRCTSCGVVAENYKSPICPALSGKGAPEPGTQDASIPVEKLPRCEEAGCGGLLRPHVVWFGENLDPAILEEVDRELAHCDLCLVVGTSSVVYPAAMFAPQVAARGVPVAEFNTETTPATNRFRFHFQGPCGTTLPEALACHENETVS
DENV2 CPE – inhibitors of DENV2 cytopathic effect, primary screen, cell-based, plate reader, single concentration; CPE inhibition, % at 9.99 µM; hit rate 1.7% among 350,000; DENV2-infected cells, cytopathic effect rescue; in the data active = CPE inhibition above about 20%, passing the limit was not always enough; inconclusive = no clear call, values can overlap the other calls; tested in BHK-21 cells;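 note: 0% = median of neutral control wells and 100% = median of positive control wells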
E-sel inducer – E-selectin induction in HUVECs, primary screen, imaging, HUVEC, immunofluorescence imaging, single point; P16581; normalized: neutral wells 0, TNF-alpha wells 100; activation, % at 7.58 µM; hit rate 0.37% among 260,000; AID 686992, 2013;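 active = mean E-selectin-positive cell signal at least 10% of the positive control, reached in at least 60% of replicates, without over 20% cell loss; inconclusive = no rule given, readout overlaps actives, possibly toxicity-flagged; inactive = the rest, including those meeting only one limit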
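Read-out basis: % PE-positive cells; Test system: HUVEC primary endothelial cells; Technique: immunofluorescence imaging; Dosing: single-point compound dose.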
* = called active by the depositor; ? = inconclusive; nt = no result given; ! = a repeat was not active. Shown are actives, neighbours in structure and some others; about 2.8% of the full set was active somewhere.

SMILES	SIRT5 inh	DENV2 CPE	E-sel inducer
COc1ccc(C(=O)N2C[C@H]3[C@@H](c4ccccc42)[C@H](CO)N3C(=O)c2ccc(F)cc2)cc1	-1	17	0
C[C@@H]1CN([C@H](C)CO)C(=O)c2c(c3ccccc3n2C)-c2ccccc2CO[C@H]1CN(C)C(=O)C1CC1	4	0	0
Cc1ccc(S(=O)(=O)Nc2ccc3c(c2)C(=O)N([C@@H](C)CO)C[C@H](C)[C@@H](CN(C)C(=O)Nc2cccc4ccccc24)OCCCC[C@H](C)O3)cc1	16*	1	0
Cc1cccc(N2CCN(c3nc4ccc(Cl)cc4n4cnnc34)CC2)c1C	12	-11	152*
CC(C)C#Cc1cnc2c(c1)C(=O)N([C@@H](C)CO)C[C@H](C)[C@@H](CN(C)Cc1ccc3c(c1)OCO3)O2	-1	-3	1
O=C1c2ccccc2S(=O)(=O)c2cc(C(=O)N3CCN(c4ccc(Cl)cn4)CC3)ccc21	-1	42*	0
CCCCCCSc1cc(-c2nc3cc(C)ccn3c2NCCCC)ccc1OC	nt	2	0
O=C1c2cccc([N+](=O)[O-])c2C(=O)N1c1ccccc1	1	4	nt
CO[C@H]1CN(C)C(=O)c2cc(NC(=O)Nc3cccc(Cl)c3)ccc2OC[C@@H](C)NC[C@H]1C	-3	?	0
COc1ccc(S(=O)(=O)Nc2ccc3c(c2)C(=O)N([C@H](C)CO)C[C@@H](C)[C@@H](CN(C)Cc2ccncc2)OCCCC[C@@H](C)O3)cc1	1	5	0
Cc1noc(C)c1S(=O)(=O)Nc1ccc2c(c1)CC(=O)N([C@@H](C)CO)C[C@@H](C)[C@@H](CN(C)S(C)(=O)=O)O2	nt	-3	-10
CCCSc1nc2c(cnn2-c2ccc(C)c(C)c2)c(=O)[nH]1	-2	5	1
CCOc1cccc(CN2CCCC(N3CCc4ccccc4C3)C2)c1O (centres undefined)	-2	-3	0
CCS(=O)(=O)Nc1ccc2c(c1)C(=O)N(C)C[C@@H](OC)[C@@H](C)CN[C@H](C)CO2	-3	55*	0
COCC(=O)N(C)C[C@H]1Oc2ncc(C#Cc3cccnc3)cc2C(=O)N([C@H](C)CO)C[C@H]1C	1	24*	1
Cc1cccc(S(=O)(=O)N2C[C@H](O)COC[C@@H]3O[C@H](CC(=O)Nc4ccc(-c5ccccc5)cc4)CC[C@H]32)c1	1	4	0
C[C@@H]1CCCCO[C@@H](CN(C)C(=O)c2ccccc2)[C@H](C)CN([C@@H](C)CO)C(=O)c2cc(NC(=O)Nc3ccc(C(F)(F)F)cc3)ccc2O1	1	4	1
CC(C)NC(=O)Nc1ccc2c(c1)CC(=O)N([C@H](C)CO)C[C@H](C)[C@@H](CN(C)Cc1ccc(Oc3ccccc3)cc1)O2	13	8	37*
Cc1ccccc1S(=O)(=O)N1C[C@@H](O)COC[C@@H]2O[C@H](CC(=O)N3CCC(Cc4ccccc4)CC3)CC[C@H]21	5	5	0
COc1ccc2c3c(n(C)c2c1)[C@H](CO)N(Cc1ccccc1)CC31CCN(C(=O)c2ccccc2F)CC1	9	?	0
COc1ccc(S(=O)(=O)N(C)C[C@@H]2OCCCC[C@@H](C)Oc3ccc(NC(=O)Nc4ccc(C(F)(F)F)cc4)cc3C(=O)N([C@H](C)CO)C[C@H]2C)cc1	0	22*	1
C[C@H](CO)N1C[C@H](C)[C@@H](CN(C)CC2CCCCC2)OCCCC[C@H](C)Oc2ccc(N(C)C)cc2C1=O	14	19	0
CNC[C@H]1Oc2ccc(NC(=O)C3CCCCC3)cc2CC(=O)N([C@H](C)CO)C[C@@H]1C	1	90*!	0
C[C@@H]1CN([C@H](C)CO)C(=O)c2cc(NC(=O)NC3CCCCC3)ccc2O[C@@H]1CN(C)Cc1ccc(Oc2ccccc2)cc1	3	-1	0
C[C@@H]1CCCCO[C@@H](CN(C)C(=O)CCCN(C)C)[C@@H](C)CN([C@@H](C)CO)C(=O)c2cc(NS(=O)(=O)c3ccc(Cl)cc3)ccc2O1	4	3	0
SMILES	SIRT5 inh	DENV2 CPE	E-sel inducer
C[C@@H]1CN([C@H](C)CO)C(=O)c2cc(NC(=O)c3ccccc3)ccc2O[C@@H](C)CCCCO[C@@H]1CN(C)S(C)(=O)=O	1	0	0
Cc1nc(NC(=O)c2ccccc2)sc1Cc1ccc2c(c1)OCO2	-3	-1	nt
CCCCCc1c(-c2ccc(Cl)cc2)ncn1CCc1ccccc1OC	nt	21*	0
COc1cccc(CNC(=O)C[C@H]2CC[C@H]3[C@H](COc4ccc(NS(=O)(=O)c5ccccc5F)cc4C(=O)N3C)O2)c1	20*	0	0
COc1ccc(C(=O)C2CCCN(Cc3cc(C)c(O)c(C)c3)C2)c(OC)c1 (centres undefined)	7	7	nt
Cn1ccnc1C(OC(=O)c1ccc(Cl)cc1)C(F)(F)F (centres undefined)	-2	0	0
COCC(=O)N1[C@H](CO)[C@@H](c2ccccc2)C12CN(C(=O)NC1CCCCC1)C2	-4	12	0
Cc1cc(N2CCN(C)CC2)nc2ccc(NC(=S)N3CCCCC3)cc12	-1	4	4
Cc1cccc(S(=O)(=O)N2C[C@H]3[C@@H](c4ccccc42)[C@@H](CO)N3CC2CCCC2)c1	15*	-9	0
CCCNC(=O)N1C[C@H]2[C@@H](c3ccccc31)[C@@H](CO)N2C(=O)c1ccncc1	2	-1	1
CO/N=C/CC(=O)c1ccc(-c2ccccc2)cc1	29*	0	nt
Cc1ccccc1C(=O)N1CCN(c2ccc(N3CCOCC3)nn2)CC1	-3	-10	nt
COc1ccc(S(=O)(=O)Nc2ccc3c(c2)C(=O)N([C@@H](C)CO)C[C@@H](C)[C@@H](CN(C)C(=O)Nc2ccc(C(F)(F)F)cc2)OCCCC[C@H](C)O3)cc1	-1	-6	0
C[C@@H]1CCCCO[C@H](CN(C)S(=O)(=O)c2cn(C)cn2)[C@@H](C)CN([C@@H](C)CO)C(=O)c2cc(NC(=O)Nc3ccc(C(F)(F)F)cc3)ccc2O1	nt	-9	0
Cc1ccc(S(=O)(=O)Nc2ccc3c(c2)C(=O)N([C@@H](C)CO)C[C@@H](C)[C@H](CN(C)S(=O)(=O)c2ccc(Cl)cc2)OCCCC[C@@H](C)O3)cc1	nt	83*	0
CSC(=NS(=O)(=O)c1ccc(N)cc1)NS(=O)(=O)c1cccs1	53*	-10	nt

From PubChem
